From ChEMBL document CHEMBL1156291, “Design of potent and selective GSK3beta inhibitors with acceptable safety profile and pharmacokinetics” (Bioorg Med Chem Lett, 2010) come the findings set out here.

Converted amounts (≈) assume the structure as drawn. Bounds are passed on as bounds.

The target in one data set is T1, Cytochrome P450 1A2 (Homo sapiens, UniProt P05177).
T1 sequence (P05177 whole entry): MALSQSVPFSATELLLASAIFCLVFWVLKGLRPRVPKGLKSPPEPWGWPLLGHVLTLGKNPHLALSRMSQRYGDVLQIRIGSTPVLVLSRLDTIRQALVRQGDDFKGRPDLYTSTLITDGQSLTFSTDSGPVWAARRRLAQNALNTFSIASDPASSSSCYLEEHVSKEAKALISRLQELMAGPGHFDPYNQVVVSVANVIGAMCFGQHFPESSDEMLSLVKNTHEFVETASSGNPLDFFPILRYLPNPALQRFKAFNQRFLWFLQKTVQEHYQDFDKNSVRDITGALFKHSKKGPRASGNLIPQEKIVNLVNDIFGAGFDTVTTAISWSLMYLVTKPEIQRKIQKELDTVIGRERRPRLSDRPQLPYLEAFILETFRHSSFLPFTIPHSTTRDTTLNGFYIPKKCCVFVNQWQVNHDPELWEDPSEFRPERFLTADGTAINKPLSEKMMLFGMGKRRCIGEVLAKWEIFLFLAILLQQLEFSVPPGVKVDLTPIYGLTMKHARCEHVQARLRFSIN
Kind of data set: Inhibition of human recombinant CYP1A2. In kind it is ADME. The procedure, abridged: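 Human recombinant CYP1A2 with 3-cyano-7-ethoxycoumarin as probe substrate. Fluorescence read at Ex 410 nm / Em 460 nm. IC50 determined.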

In data set [1] the target is Cytochrome P450 1A2 (Homo sapiens) (UniProt P05177). As to the kind of experiment: Inhibition of human recombinant CYP1A2 by kinetic assay.
A short description of data set [2]: Metabolic stability in mouse liver S9 fraction assessed as compound remaining after 15 mins. In kind it is ADME, subcellular. To be noted: read-out: Activity. The procedure, abridged: (§1)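 Compound exposed for 15 min to hepatic S9 fraction, human or mouse according to the line. Read-out is percent of parent compound remaining.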
Data set [3] in a line: Metabolic stability in human liver S9 fraction assessed as compound remaining after 15 mins. It is filed as ADME, subcellular. Particulars: read-out: Activity. In a few lines:
as §1

In the next data set the test system is Caco-2. Kind of data set: Permeability across human Caco-2 cells assessed as compound transport per hr. In kind it is ADME, cell-based. (Caco-2 monolayers are a common model of the intestinal barrier.)
The nature of data set [4]: Solubility of the compound. It is filed as physicochemical. In a few lines: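 Solubility measured by nephelometry.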
Data set [5] in a line: Lipophilicity, log D at pH 7.4. Particulars: buffer. It is filed as physicochemical.
In data set [6] the target is Cyclin-dependent kinase 4 (Homo sapiens) (UniProt P11802). As to the kind of experiment: Inhibition of CDK4 at 10 uM.
Data set [7] addresses Cyclin-dependent kinase 9 (Homo sapiens) (UniProt P50750). As to the kind of experiment: Inhibition of CDK9 at 10 uM.
Data set [8] addresses Voltage-gated inwardly rectifying potassium channel KCNH2 (Homo sapiens, UniProt Q12809). Kind of data set: Inhibition of human ERG.
Data set [9] has as its target Cyclin-dependent kinase 5 (Homo sapiens) (UniProt Q00535). As to the kind of experiment: Inhibition of CDK5 at 10 uM.
Data set [10] addresses Cyclin-dependent kinase 2 (Homo sapiens) (UniProt P24941). Kind of data set: Inhibition of CDK2 at 10 uM.
The target of data set [11] is Glycogen synthase kinase-3 beta (Rattus norvegicus) (UniProt P18266). As to the kind of experiment: Inhibition of GSK3-beta assessed as tau phosphorylation.
The target of a further data set is Albumin (Homo sapiens, UniProt P02768). As to the kind of experiment: Binding affinity to human serum albumin. In kind it is ADME. To be noted: isolated protein.
The target of a further data set is Cytochrome P450 2C19 (Homo sapiens, UniProt P33261). As to the kind of experiment: Inhibition of human recombinant CYP2C19. In kind it is ADME.
For a further data set, the target named is Cytochrome P450 3A4 (Homo sapiens, UniProt P08684). As to the kind of experiment: Inhibition of human recombinant CYP3A4. In kind it is ADME.
The target in the next data set is Cytochrome P450 2C9 (Homo sapiens, UniProt P11712). Kind of data set: Inhibition of human recombinant CYP2C9. It is filed as ADME.
The target in another data set is hERG (KCNH2) (Homo sapiens, UniProt Q12809). Kind of data set: Inhibition of human ERG at 10 uM.
For another data set, the target named is Cytochrome P450 2D6 (Homo sapiens, UniProt P10635). Kind of data set: Inhibition of human recombinant CYP2D6. In kind it is ADME.
Sequence of Cytochrome P450 2D6 (P10635 whole entry): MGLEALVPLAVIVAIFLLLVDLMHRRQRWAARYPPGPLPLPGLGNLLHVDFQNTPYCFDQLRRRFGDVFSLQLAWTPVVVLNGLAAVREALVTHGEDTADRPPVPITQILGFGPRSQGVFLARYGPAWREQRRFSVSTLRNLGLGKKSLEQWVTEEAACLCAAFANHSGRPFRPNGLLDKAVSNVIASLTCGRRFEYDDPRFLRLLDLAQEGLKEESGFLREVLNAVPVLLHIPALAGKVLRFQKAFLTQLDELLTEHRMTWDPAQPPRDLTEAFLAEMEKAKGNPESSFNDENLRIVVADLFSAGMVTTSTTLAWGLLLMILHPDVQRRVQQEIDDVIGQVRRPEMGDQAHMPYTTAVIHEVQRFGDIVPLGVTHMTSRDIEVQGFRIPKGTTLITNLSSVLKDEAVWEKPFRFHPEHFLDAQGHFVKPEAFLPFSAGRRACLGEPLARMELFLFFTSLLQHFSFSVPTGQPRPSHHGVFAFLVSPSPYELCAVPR

Sequence of Albumin (P02768 whole entry): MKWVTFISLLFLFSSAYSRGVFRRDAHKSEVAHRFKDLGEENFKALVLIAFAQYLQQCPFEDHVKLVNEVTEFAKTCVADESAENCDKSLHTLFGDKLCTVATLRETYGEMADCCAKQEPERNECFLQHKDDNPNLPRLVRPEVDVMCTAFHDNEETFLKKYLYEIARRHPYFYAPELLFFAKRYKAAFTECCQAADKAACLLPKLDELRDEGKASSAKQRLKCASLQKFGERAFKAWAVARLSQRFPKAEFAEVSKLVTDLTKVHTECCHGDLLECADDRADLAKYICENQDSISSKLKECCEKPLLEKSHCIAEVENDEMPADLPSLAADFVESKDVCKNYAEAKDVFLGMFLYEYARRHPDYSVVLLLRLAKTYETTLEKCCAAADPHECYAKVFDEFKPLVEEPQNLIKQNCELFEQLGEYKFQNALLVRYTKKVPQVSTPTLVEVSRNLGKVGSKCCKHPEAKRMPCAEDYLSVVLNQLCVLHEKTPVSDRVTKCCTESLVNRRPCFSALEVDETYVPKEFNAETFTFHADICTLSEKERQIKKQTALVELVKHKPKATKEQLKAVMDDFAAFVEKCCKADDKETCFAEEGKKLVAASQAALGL
Sequence of Cytochrome P450 2C19 (P33261 whole entry): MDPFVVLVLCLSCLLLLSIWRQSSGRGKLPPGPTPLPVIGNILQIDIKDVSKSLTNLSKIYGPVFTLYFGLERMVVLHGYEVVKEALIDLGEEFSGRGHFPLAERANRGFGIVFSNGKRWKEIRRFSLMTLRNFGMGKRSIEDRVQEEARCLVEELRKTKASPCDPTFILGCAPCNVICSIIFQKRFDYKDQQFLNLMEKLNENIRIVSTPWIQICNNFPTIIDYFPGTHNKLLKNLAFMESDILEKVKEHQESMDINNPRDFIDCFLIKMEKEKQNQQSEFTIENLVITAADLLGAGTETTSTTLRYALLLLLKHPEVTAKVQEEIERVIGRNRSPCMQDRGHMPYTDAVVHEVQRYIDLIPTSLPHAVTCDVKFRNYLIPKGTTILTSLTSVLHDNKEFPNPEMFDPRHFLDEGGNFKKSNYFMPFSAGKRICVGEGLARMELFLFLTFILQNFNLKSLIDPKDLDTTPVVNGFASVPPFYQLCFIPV
Sequence of Cytochrome P450 3A4 (P08684 whole entry): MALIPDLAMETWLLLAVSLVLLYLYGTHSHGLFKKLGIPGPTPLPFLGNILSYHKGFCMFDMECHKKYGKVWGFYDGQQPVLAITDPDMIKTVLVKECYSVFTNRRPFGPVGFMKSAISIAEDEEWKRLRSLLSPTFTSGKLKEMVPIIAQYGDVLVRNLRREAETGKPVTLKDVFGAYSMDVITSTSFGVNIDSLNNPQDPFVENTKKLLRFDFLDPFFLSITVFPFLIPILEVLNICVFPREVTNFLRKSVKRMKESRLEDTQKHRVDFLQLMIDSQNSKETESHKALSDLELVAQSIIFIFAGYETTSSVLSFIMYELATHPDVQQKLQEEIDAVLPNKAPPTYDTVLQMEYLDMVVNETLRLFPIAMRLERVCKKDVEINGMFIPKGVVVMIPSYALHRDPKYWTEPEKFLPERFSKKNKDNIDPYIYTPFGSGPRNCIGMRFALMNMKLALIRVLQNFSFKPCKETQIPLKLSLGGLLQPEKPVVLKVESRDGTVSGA
Sequence of Cytochrome P450 2C9 (P11712 whole entry): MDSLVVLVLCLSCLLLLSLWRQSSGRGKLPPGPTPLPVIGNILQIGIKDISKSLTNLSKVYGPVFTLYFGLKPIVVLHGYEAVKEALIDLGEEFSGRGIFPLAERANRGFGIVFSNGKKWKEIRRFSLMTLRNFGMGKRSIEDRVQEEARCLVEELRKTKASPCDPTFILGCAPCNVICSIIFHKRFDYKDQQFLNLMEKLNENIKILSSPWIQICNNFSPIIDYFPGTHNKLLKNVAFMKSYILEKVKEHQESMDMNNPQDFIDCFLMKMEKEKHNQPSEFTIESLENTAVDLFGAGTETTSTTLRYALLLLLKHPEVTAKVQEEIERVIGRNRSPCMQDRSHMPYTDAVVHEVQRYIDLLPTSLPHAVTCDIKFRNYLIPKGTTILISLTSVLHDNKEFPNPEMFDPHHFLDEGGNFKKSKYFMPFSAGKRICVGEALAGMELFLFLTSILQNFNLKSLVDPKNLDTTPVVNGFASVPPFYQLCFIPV
Sequence of hERG (KCNH2) (Q12809 whole entry): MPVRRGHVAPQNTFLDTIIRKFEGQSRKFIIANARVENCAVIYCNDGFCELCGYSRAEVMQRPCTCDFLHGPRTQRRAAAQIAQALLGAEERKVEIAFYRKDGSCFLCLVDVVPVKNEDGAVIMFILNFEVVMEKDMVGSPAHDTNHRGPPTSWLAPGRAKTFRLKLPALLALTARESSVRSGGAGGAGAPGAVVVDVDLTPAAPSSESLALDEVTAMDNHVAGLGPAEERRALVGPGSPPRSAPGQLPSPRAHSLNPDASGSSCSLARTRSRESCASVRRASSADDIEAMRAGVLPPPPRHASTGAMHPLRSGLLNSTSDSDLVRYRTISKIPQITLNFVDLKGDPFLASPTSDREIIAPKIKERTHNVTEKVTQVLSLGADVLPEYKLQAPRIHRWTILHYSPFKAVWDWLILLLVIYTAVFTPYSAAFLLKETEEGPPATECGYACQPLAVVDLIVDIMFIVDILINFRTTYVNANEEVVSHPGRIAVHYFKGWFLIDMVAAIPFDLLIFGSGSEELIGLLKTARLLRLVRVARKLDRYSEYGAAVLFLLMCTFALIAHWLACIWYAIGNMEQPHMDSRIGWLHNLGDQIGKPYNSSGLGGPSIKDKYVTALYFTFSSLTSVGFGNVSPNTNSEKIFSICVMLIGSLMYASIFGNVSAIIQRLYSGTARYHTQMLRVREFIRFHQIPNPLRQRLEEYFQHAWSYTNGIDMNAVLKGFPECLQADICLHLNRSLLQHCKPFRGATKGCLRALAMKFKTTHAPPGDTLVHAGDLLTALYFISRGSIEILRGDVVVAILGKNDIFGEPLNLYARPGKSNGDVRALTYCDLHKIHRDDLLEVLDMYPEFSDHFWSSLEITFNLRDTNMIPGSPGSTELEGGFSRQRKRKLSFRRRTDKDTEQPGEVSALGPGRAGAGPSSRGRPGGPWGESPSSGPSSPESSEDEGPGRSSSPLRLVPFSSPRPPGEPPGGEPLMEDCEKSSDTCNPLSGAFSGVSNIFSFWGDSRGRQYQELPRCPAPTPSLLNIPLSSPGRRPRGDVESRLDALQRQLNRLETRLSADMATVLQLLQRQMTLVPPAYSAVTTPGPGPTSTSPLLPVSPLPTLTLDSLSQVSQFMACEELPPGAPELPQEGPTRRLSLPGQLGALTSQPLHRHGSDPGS
Sequence of Glycogen synthase kinase-3 beta (Rattus norvegicus) (P18266 whole entry, looked up): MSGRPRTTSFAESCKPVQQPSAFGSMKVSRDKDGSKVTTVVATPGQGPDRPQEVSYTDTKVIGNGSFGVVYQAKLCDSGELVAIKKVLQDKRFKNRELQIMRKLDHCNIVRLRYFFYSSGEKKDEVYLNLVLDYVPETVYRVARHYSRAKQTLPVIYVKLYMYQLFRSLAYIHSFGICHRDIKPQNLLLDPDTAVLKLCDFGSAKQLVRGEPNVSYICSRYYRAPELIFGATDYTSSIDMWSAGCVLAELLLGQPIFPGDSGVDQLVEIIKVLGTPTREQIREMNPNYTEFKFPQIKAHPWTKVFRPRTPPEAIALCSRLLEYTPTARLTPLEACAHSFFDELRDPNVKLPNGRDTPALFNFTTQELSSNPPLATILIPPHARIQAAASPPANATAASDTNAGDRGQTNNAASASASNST
Sequence of Cyclin-dependent kinase 4 (Homo sapiens) (P11802 whole entry): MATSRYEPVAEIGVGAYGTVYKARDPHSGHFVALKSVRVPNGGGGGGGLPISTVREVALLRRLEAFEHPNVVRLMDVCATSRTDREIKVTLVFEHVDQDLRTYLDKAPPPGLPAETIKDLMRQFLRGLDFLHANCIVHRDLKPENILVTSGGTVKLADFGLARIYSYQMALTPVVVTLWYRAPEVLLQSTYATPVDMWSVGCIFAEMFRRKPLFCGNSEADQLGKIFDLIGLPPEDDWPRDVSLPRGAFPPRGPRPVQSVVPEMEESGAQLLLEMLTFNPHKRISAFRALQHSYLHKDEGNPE
Sequence of Cyclin-dependent kinase 9 (Homo sapiens) (P50750 whole entry): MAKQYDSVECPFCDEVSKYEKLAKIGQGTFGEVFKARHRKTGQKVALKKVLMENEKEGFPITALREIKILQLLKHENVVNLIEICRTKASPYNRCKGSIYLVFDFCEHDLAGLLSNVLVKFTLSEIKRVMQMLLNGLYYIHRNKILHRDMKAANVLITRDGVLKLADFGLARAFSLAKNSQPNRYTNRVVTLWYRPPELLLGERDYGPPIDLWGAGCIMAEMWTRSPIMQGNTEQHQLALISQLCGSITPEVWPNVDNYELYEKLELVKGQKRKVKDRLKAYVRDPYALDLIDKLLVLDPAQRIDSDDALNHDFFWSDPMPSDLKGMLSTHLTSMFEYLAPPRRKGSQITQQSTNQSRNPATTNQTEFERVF

For orientation: IC50 means the concentration at which inhibition is half-maximal. Consider `CCCC(=O)Nc1n[nH]c2cc(Cl)c(-c3ccc(N)cc3)cc12`, for which the 50% inhibitory concentration (IC50) on Cytochrome P450 1A2 came to 0.98 µM.
Turning to `CCCC(=O)Nc1n[nH]c2cc(Cl)c(-c3ccc(F)cc3)cc12`, the concentration for half-maximal inhibition (IC50) at Cytochrome P450 1A2 is 0.83 µM; in data set [1] it was 0.13 µM.
As a reminder, the solubility is the concentration that dissolves in the medium under given conditions. As a reminder, the logD is lipophilicity at a set pH, counting ionised and neutral species. Lower therefore signals lower lipophilicity. `CCCC(=O)Nc1n[nH]c2c(F)c(F)ccc12`: the remaining at 0.25 h in [2] is 93%; in data set [3], 98%. Moreover, the permeability in the data set with Caco-2 was 16.33%. The solubility in data set [4] turned out to be 54 µg/mL (≈ 226 µM). Moreover, in data set [5], the logD is 3.
In the case of `CCCC(=O)Nc1n[nH]c2cc(-c3cc(F)cc(F)c3)ccc12`, the 50% inhibitory concentration (IC50) worked out at 13.8 µM on Cytochrome P450 1A2 and 2.7 µM in [1].
Regarding `O=C(CN1CCOCC1)Nc1n[nH]c2cc(Cl)ccc12`, the solubility in data set [4] is less than 20 µg/mL. Also, the logD in data set [5] was 3.1.
Regarding `CCCC(=O)Nc1n[nH]c2cc(Cl)c(-c3ccc(O)cc3)cc12`, the remaining at 0.25 h in [2] turned out to be 19%. Further, in the data set with Caco-2, the permeability turned out to be 8.02%. Also, the solubility in [4] was less than 20 µg/mL. The compound further showed a logD in data set [5] of 3.9. For the same compound, the IC50 in data set [1] amounted to 0.08 µM.
By inhibition is commonly meant how much of the control response was suppressed. For the compound `O=C(Nc1ccccc1)Nc1n[nH]c2cc(Cl)c(-c3ccccc3)cc12`, the inhibition in data set [6] is less than 50%; in [7], 81%; in data set [9] it was less than 50%; in data set [10], less than 50%. Besides, the remaining at 0.25 h in data set [2] is 92%. The IC50 in data set [8] was greater than 10 µM; in data set [11], 0.27 µM. For the same compound, the solubility in data set [4] is less than 20 µg/mL.
`CCCC(=O)Nc1n[nH]c2cc(Cl)c(-c3ccc(OCc4ccccc4)cc3)cc12`: the IC50 on Cytochrome P450 1A2 is greater than 10 µM.
For the compound `CCCC(=O)Nc1n[nH]c2cc(-c3cccnc3)ccc12`, the figures for the IC50 (on Cytochrome P450 1A2; in [1]) were 1.2 µM and 5.9 µM, respectively.
With `CCCC(=O)Nc1n[nH]c2cc(Cl)c(Br)cc12`, the remaining at 0.25 h in data set [2] worked out at 87%; in data set [3] it was 97%. Also, the concentration for half-maximal inhibition (IC50) at Cytochrome P450 1A2 came out at 0.55 µM. Further, the permeability with Caco-2 is on record as 17.25%. Further, in data set [4], the solubility is less than 20 µg/mL. Moreover, the logD in [5] amounted to 4.4.
As for `CCCC(=O)Nc1n[nH]c2cc(-c3ccsc3)ccc12`, the 50% inhibitory concentration (IC50) on Cytochrome P450 1A2 worked out at 1.9 µM.
As to `CCC(=O)Nc1n[nH]c2cc(Cl)ccc12`, the Activity on Albumin worked out at 92.8%. In addition, in data set [4] (read-out: solubility), the solubility worked out at 168 µg/mL (≈ 751 µM). The logD in data set [5] is 2.2.
For `CCCC(=O)Nc1n[nH]c2c(F)c(F)c(-c3ccccc3)cc12`, the remaining at 0.25 h in [2] was 56%; in data set [3], 86%. This compound came in with a solubility in [4] of 4 µg/mL (≈ 12.7 µM). In addition, the pH-dependent lipophilicity (logD) in [5] came to 2.4.
`O=C(CN1CCOCC1)Nc1n[nH]c2cc(Cl)c(-c3ccccc3)cc12` returned a solubility in data set [4] of 28 µg/mL (≈ 75.5 µM). For the same compound, in data set [5], the logD amounted to 3.49.
For `O=C(NCCCn1ccnc1)Nc1n[nH]c2cc(Cl)c(-c3ccccc3)cc12`, the remaining at 0.25 h in data set [2] came to 85%. This compound also registered a solubility in data set [4] of less than 20 µg/mL.
With `CCCC(=O)Nc1n[nH]c2cc(Cl)c(-c3ccc(C)cc3)cc12`, the IC50 at Cytochrome P450 1A2 came to 1.75 µM.
`CCCC(=O)Nc1n[nH]c2cc(Cl)c(-c3ccccc3)cc12`: the 50% inhibitory concentration (IC50) at Cytochrome P450 2C19 is greater than 10 µM; at Cytochrome P450 3A4 it was greater than 10 µM; on Cytochrome P450 1A2, less than 0.4 µM; on Cytochrome P450 2C9 it was greater than 10 µM; at Cytochrome P450 2D6, greater than 10 µM; in data set [1], 0.08 µM. Further, the Activity at Albumin is 99.4%. Moreover, the remaining at 0.25 h in data set [2] is 40%; in data set [3], 91%. Besides, the permeability in the data set with Caco-2 was 3.9%. On hERG (KCNH2), this compound returned an inhibition at 10 µM of 24%. This compound also yielded a solubility in data set [4] of less than 20 µg/mL. The logD in data set [5] stood at 3.7.
On to `CCCC(=O)Nc1n[nH]c2cc(-c3ccccc3)ccc12`, for which the IC50 on Cytochrome P450 1A2 is greater than 10 µM; in [1], 0.39 µM.
As for `O=C(Nc1n[nH]c2cc(Cl)c(-c3ccccc3)cc12)N1CCCC1`, the remaining at 0.25 h in [2] was found to be 79%. Further, the solubility in [4] was less than 20 µg/mL.
On to `CC(C(=O)Nc1n[nH]c2cc(Cl)c(-c3ccccc3)cc12)N1CCCCC1` (centres undefined), for which, in data set [4], the solubility is less than 20 µg/mL. This compound had a logD in [5] of 3.53.
For `CCCC(=O)Nc1n[nH]c2cc(Cl)c(-c3ccc([N+](=O)[O-])cc3)cc12`, the IC50 on Cytochrome P450 1A2 was 4.46 µM.
Regarding `CCCC(=O)Nc1n[nH]c2cc(Cl)c(-c3ccoc3)cc12`, the remaining at 0.25 h in [2] stood at 4%; in data set [3], 45%. Besides, the IC50 was less than 0.4 µM at Cytochrome P450 1A2 and 0.03 µM in data set [1]. In the data set on Caco-2, the permeability is given as 12.3%. The same compound had a solubility in [4] of less than 20 µg/mL. This compound returned a logD in data set [5] of 4.1.
Consider `CCCC(=O)Nc1n[nH]c2cc(-c3ccc(O)cc3)ccc12`, for which, at Albumin, the Activity came to 97.3%. Also, the values for the remaining at 0.25 h in [2] and in data set [3] were 4% and 58%, respectively. The half-maximal inhibitory concentration (IC50) was greater than 50 µM at Cytochrome P450 1A2 and 22 µM in data set [1]. Further, the permeability with Caco-2 is listed as 15.25%. In [4], this compound displayed a solubility of 67 µg/mL (≈ 227 µM).
For `CCCC(=O)Nc1n[nH]c2cc(-c3ccc(O)cc3)c(Br)cc12`, the IC50 was greater than 10 µM on Cytochrome P450 2C19; greater than 10 µM at Cytochrome P450 3A4; greater than 10 µM on Cytochrome P450 1A2; greater than 10 µM at Cytochrome P450 2C9; greater than 10 µM at Cytochrome P450 2D6; 0.07 µM in data set [1]. The Activity at Albumin came to 99.3%. For the same compound, the remaining at 0.25 h in data set [2] was 10%; in [3], 91%. On hERG (KCNH2), this compound showed an inhibition at 10 µM of 7%. Besides, the solubility in [4] was less than 20 µg/mL. The logD in data set [5] was 4.4.
In the case of `CN1CCN(CCCNC(=O)Nc2n[nH]c3cc(Cl)c(-c4ccccc4)cc23)CC1`, in [2], the remaining at 0.25 h came out at 100%. For the same compound, the solubility in [4] is greater than 208 µg/mL.
With `O=C(O)CCC(=O)Nc1n[nH]c2cc(Cl)ccc12`, the Activity at Albumin is on record as less than 90%. For the same compound, on Cytochrome P450 1A2, the IC50 is greater than 50 µM. Besides, the solubility in data set [4] (read-out: solubility) came out at 716 µg/mL (≈ 2670 µM). The logD in data set [5] is less than 1.
